# Experimental data reported in ChEMBL document CHEMBL1129787, “Synthesis of potent cyclic hexapeptide NK-1 antagonists. Use of a minilibrary in transforming a peptidal somatostatin receptor ligand into an NK-1 receptor ligand via a polyvalent peptidomimetic” (J Med Chem, 1996).
# Non-standard residues stand in square brackets, D forms with d. Residues, ends and D or L forms follow the SMILES beside them. Phe(4-F) = N[C@@H](Cc1ccc(F)cc1)C(=O)O; 1Nal = N[C@@H](Cc1cccc2ccccc12)C(=O)O
# Target: T1, Substance-P receptor (Homo sapiens, UniProt P25103)
# T1 sequence (P25103 whole entry): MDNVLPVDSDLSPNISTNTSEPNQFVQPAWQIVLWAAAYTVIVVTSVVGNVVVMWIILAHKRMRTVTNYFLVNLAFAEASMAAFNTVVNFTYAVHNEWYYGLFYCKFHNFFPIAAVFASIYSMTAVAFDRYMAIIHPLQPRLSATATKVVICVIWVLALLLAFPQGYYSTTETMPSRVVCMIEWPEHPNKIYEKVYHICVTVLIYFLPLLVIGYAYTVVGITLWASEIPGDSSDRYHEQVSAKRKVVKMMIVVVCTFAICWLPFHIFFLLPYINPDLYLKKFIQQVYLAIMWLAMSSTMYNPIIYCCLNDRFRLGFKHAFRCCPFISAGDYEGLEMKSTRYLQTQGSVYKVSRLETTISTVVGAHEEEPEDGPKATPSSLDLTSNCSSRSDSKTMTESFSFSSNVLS
# Experiment: Inhibition of Tachykinin receptor 1
# In short: (§1)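 NK-1 receptor inhibition assay. IC50 is reported in nM as the mean ± SD.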
row,IC50,SMILES
1,496 nM,C[C@H](O)[C@@H]1NC(=O)[C@H](Cc2ccccc2)NC(=O)[C@@H](Cc2c[nH]c3ccccc23)NC(=O)[C@@H](Cc2ccccc2)NC(=O)[C@@H]2CCCN2C(=O)[C@H](Cc2ccccc2)NC1=O
2,85 nM,C[C@@H](O)[C@@H]1NC(=O)[C@H](Cc2ccccc2)NC(=O)[C@@H](Cc2c[nH]c3ccccc23)NC(=O)[C@H](CCc2ccccc2)NC(=O)[C@@H]2CCCN2C(=O)[C@H](Cc2ccccc2)NC1=O
3,95 nM,C[C@H](O)[C@@H]1NC(=O)[C@H](Cc2ccccc2)NC(=O)[C@@H](Cc2c[nH]c3ccccc23)NC(=O)[C@H](Cc2ccccc2)NC(=O)[C@@H]2CCCN2C(=O)[C@H](Cc2ccccc2)NC1=O
4,2 nM,C[C@@H](O)[C@@H]1NC(=O)[C@H](Cc2ccc(F)cc2)NC(=O)[C@@H](Cc2c[nH]c3ccccc23)NC(=O)[C@H](Cc2cccc3ccccc23)NC(=O)[C@@H]2CCCN2C(=O)[C@H](Cc2ccccc2)NC1=O (cyclo([1Nal][dW][Phe(4-F)]TFP))
5,59 nM,COc1ccc(C[C@@H]2NC(=O)[C@@H](Cc3c[nH]c4ccccc34)NC(=O)[C@H](Cc3ccccc3)NC(=O)[C@@H]3CCCN3C(=O)[C@H](Cc3ccccc3)NC(=O)[C@H]([C@@H](C)O)NC2=O)cc1 (cyclo(FPF[dW]Y(Me)T))
6,15 nM,C[C@@H](O)[C@@H]1NC(=O)[C@H](Cc2ccccc2)NC(=O)[C@@H](Cc2c[nH]c3ccccc23)NC(=O)[C@H](Cc2cccc3ccccc23)NC(=O)[C@@H]2CCCN2C(=O)[C@H](Cc2ccccc2)NC1=O (cyclo([1Nal][dW]FTFP))
7,28 nM,C[C@@H](O)[C@@H]1NC(=O)[C@H](Cc2ccc(F)cc2)NC(=O)[C@@H](Cc2c[nH]c3ccccc23)NC(=O)[C@H](Cc2ccccc2)NC(=O)[C@@H]2CCCN2C(=O)[C@H](Cc2ccccc2)NC1=O (cyclo(FPF[dW][Phe(4-F)]T))
8,596 nM,C[C@@H](O)[C@@H]1NC(=O)[C@H](Cc2ccccc2)NC(=O)[C@@H](Cc2c[nH]c3ccccc23)NC(=O)[C@H](CO)NC(=O)[C@@H]2CCCN2C(=O)[C@H](Cc2ccccc2)NC1=O

# Second part, the molecule before the results:
row,SMILES,IC50
1,C[C@@H](O)[C@@H]1NC(=O)[C@H](CCCCN)NC(=O)[C@@H](Cc2c[nH]c3ccccc23)NC(=O)[C@H](Cc2ccccc2)NC(=O)[C@@H]2CCCN2C(=O)[C@H](Cc2ccccc2)NC1=O (cyclo(PF[dW]KTF)),> 1000 nM
2,C[C@@H](O)[C@@H]1NC(=O)[C@H](Cc2ccccc2)NC(=O)[C@@H](Cc2c[nH]c3ccccc23)NC(=O)[C@H](CC(=O)O)NC(=O)[C@@H]2CCCN2C(=O)[C@H](Cc2ccccc2)NC1=O (cyclo(D[dW]FTFP)),1390 nM
3,C[C@@H](O)[C@@H]1NC(=O)[C@H](Cc2ccc(O)cc2)NC(=O)[C@@H](Cc2c[nH]c3ccccc23)NC(=O)[C@H](Cc2ccccc2)NC(=O)[C@@H]2CCCN2C(=O)[C@H](Cc2ccccc2)NC1=O (cyclo(FPF[dW]YT)),1050 nM
4,CC(C)[C@@H]1NC(=O)[C@H](CCCCN)NC(=O)[C@@H](Cc2c[nH]c3ccccc23)NC(=O)[C@H](Cc2ccc(O)cc2)NC(=O)[C@H](C)N(C)C(=O)[C@H](Cc2ccccc2)NC1=O [SEGLITIDE],> 1000 nM
5,C[C@@H]1NC(=O)[C@@H](Cc2c[nH]c3ccccc23)NC(=O)[C@H](Cc2ccccc2)NC(=O)[C@@H]2CCCN2C(=O)[C@H](Cc2ccccc2)NC(=O)[C@H]([C@@H](C)O)NC1=O,4090 nM
6,CC(C)C[C@@H]1NC(=O)[C@@H](Cc2c[nH]c3ccccc23)NC(=O)[C@H](Cc2ccccc2)NC(=O)[C@@H]2CCCN2C(=O)[C@H](Cc2ccccc2)NC(=O)[C@H]([C@@H](C)O)NC1=O,2730 nM
7,C[C@@H](O)[C@@H]1NC(=O)[C@H](Cc2ccccc2)NC(=O)[C@@H](Cc2c[nH]c3ccccc23)NC(=O)[C@H](CC2CCCCC2)NC(=O)[C@@H]2CCCN2C(=O)[C@H](Cc2ccccc2)NC1=O,198 nM
8,C[C@@H]1NC(=O)[C@@H]2CCCN2C(=O)[C@H](Cc2ccccc2)NC(=O)[C@H]([C@@H](C)O)NC(=O)[C@H](Cc2ccccc2)NC(=O)[C@@H](Cc2c[nH]c3ccccc23)NC1=O,549 nM

# Target: Somatostatin receptor
# Experiment: Ability to inhibit binding of […]-CGP 23996 to somatostatin receptor on membranes from pituitary
row,IC50,SMILES
1,5 µM,NCCCCCOC[C@H]1O[C@@H](OCCc2c[nH]c3ccccc23)[C@H](OCc2ccccc2)[C@@H](OCc2ccccc2)[C@@H]1OCc1ccccc1

# Target: Somatostatin receptor
# Experiment: Ability to inhibit binding of […]-CGP 23996 to somatostatin receptor on membranes from cerebral cortex
# Assay type: tissue-based
row,IC50,SMILES
1,5 µM,NCCCCCOC[C@H]1O[C@@H](OCCc2c[nH]c3ccccc23)[C@H](OCc2ccccc2)[C@@H](OCc2ccccc2)[C@@H]1OCc1ccccc1

# Target: Beta-2 adrenergic receptor (Homo sapiens, UniProt P07550)
# Sequence (P07550 whole entry): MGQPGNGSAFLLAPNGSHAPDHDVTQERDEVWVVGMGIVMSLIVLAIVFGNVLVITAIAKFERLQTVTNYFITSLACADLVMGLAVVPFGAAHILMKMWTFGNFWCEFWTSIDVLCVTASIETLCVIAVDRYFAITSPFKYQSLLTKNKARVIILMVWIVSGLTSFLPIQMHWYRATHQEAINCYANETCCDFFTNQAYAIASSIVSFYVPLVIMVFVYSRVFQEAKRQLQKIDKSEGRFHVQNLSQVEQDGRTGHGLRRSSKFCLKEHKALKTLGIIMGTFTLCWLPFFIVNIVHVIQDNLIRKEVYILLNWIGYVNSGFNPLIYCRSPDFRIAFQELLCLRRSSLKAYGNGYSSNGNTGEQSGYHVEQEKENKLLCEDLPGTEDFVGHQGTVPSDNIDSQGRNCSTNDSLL
# Experiment: Binding affinity towards cloned human Beta-2 adrenergic receptor
row,IC50,SMILES
1,3 µM,NCCCCCOC[C@H]1O[C@@H](OCCc2c[nH]c3ccccc23)[C@H](OCc2ccccc2)C[C@@H]1OCc1ccccc1
2,3 µM,NCCCCCOC[C@H]1O[C@@H](OCCc2c[nH]c3ccccc23)[C@H](OCc2ccccc2)[C@@H](OCc2ccccc2)[C@@H]1OCc1ccccc1

# Target: T1, Substance-P receptor
# Experiment: Percent Inhibition against Tachykinin receptor 1 at 2 uM
row,inhibition,SMILES
1,51%,C[C@@H](O)[C@@H]1NC(=O)[C@H](Cc2ccccc2)NC(=O)[C@@H](Cc2c[nH]c3ccccc23)NC(=O)[C@@H]2CCCN2C(=O)[C@@H]2CCCN2C(=O)[C@H](Cc2ccccc2)NC1=O

# Target: T1, Substance-P receptor
# Experiment: Binding affinity towards Tachykinin receptor 1
# In short: as §1
row,IC50,SMILES
1,60 nM,CC(=O)NCCCCCOC[C@H]1O[C@@H](OCCc2c[nH]c3ccccc23)[C@H](OCc2ccccc2)[C@@H](OCc2ccccc2)[C@@H]1OCc1ccccc1
2,180 nM,NCCCCCOC[C@H]1O[C@@H](OCCc2c[nH]c3ccccc23)[C@H](OCc2ccccc2)C[C@@H]1OCc1ccccc1
